Calls of active or inactive are those of the source. The rule behind the calls is not given here.

The assay relates to Mycobacterium tuberculosis. As to the kind of experiment: Antimycobacterial activity against drug-resistant Mycobacterium tuberculosis H37Rv at 2mg/mL by BACTEC assay. Type of assay: functional, organism-based. The essentials: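 Radiometric BACTEC 12B (7H12) vials with a growing inoculum of 2.5-5.0 × 10⁵ CFU/vial, two-fold compound dilutions, 37 °C. Growth index read daily in a BACTEC 460 until 1:100 inoculum controls reached GI 30. Percent inhibition = (GI test/GI control) × 100.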

As for `CO[C@H]1/C=C/O[C@@]2(C)Oc3c(C)c(O)c4c(O)c(c(/C=N/N5CCN(C)CC5)c(O)c4c3C2=O)NC(=O)/C(C)=C\C=C\[C@H](C)[C@H](O)[C@@H](C)[C@@H](O)[C@@H](C)[C@H](OC(C)=O)[C@@H]1C` [RIFAMPIN], the outcome was inactive.

The values are drawn from ChEMBL document CHEMBL1146217, “Growth inhibition of Mycobacterium bovis, Mycobacterium tuberculosis and Mycobacterium avium in vitro: effect of 1-beta-D-2'-arabinofuranosyl and 1-(2'-deoxy-2'-fluoro-beta-D-2'-ribofuranosyl) pyrimidine nucleoside analogs” (J Med Chem, 2007).
